# A1 apoptosis 2 = A1 inhibitors via caspase activation, primary screen, cell-based, luminescence, HTS, two replicates; MEF A1-2A-BIM cells, caspase-Glo luminescence, 3 h; percent of clofoctol response, DMSO zero; caspase activation, % (no concentration beside the values); 24,000 tested, under 10 active; in the data active = caspase activation above about 5.9%
#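 system = A1-2A-BIM-expressing MEF cells | quantity = 2500 MEF cells/well | dosing = 50 nL compound per well, pinned | schedule = overnight cell settling, then 3 h compound exposure, 37 °C | signal = luminescence from DEVD-luciferin Caspase-Glo reagent, 1:1 in 50 mM HEPES, 1 h RT | read-out = Caspase-3/7 activation, seen as rise in luminescence signal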
# T cruzi intra = inhibitors of intracellular Trypanosoma cruzi, primary screen, cell-based, plate reader, single point, set 2 | 22,000 compounds, 4.9% hits | activity score (inhibition), % at 5.01 µM | intracellular Trypanosoma cruzi in host cells | AID 651903, 2012; in the data active = activity score above about 55%;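 note: parasites and compound incubated about four days before reading; 0% = median of neutral control wells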
# INS-1E ATP HTS = protection of INS-1E cells from cytokine death, primary screen, ATP luminescence, single point. 20,000 compounds, 0.1% hits. INS-1E cytokine-induced death, 48 h; normalised: neutral wells 0, positive control 100. protection from cytokine-induced ATP loss, % at 10 µM. AID 488910, 2010;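 active = mean replicate protection from cytokine-induced ATP loss at least 50% and at least 75% of replicates each reaching 50%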
#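 Assay system: INS-1E rat cells / Quantity: 8000 cells per well / Medium: RPMI without phenol red, 5% FBS / Probe or stimulus: three-cytokine cocktail (IFN-γ, TNF-α, IL-1β) / Dosing: one compound concentration, pin transfer / Timing: 48 h co-treatment, 10 min post-lysis read / Technique: CellTiter-Glo luminescence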
# Starred values were filed as active, the others as inactive; · = no result given. The entries come from a sample that favours hits as a whole.
SMILES,A1 apoptosis 2,T cruzi intra,INS-1E ATP HTS
Cc1nnc(Sc2ccc(/C=N/NC(=O)c3ccccn3)o2)n1C,-1,-8,4
Cc1nc(S(=O)(=O)N[C@@H]2CCCN(Cc3ccc(OCCO)cc3)C2)cn1C,-1,·,·
O=C(CCCCCC(=O)N/N=C/CCC1CCCCC1)NO,1,·,·
O=C(O)CCCCCCC(=O)N/N=C/c1ccc(O)cc1Br,-1,-15,3
COCCOC(=O)N1C(=O)[C@@]2(c3cc(C#CC4=CCCCC4)ccc31)[C@H](C(=O)N1CCN(c3ncccn3)CC1)[C@H]1C(=O)O[C@H](c3ccccc3)[C@H](c3ccccc3)N1[C@@H]2c1ccc(O)cc1,0,·,·
O=C(NCCN1CCOCC1)[C@@]1(Cc2ccccc2)N=C(c2ccc(OCCCO)cc2)O[C@H]1c1ccccc1,0,·,·
C[C@H](CO)N1C[C@H](C)[C@H](CN(C)S(=O)(=O)c2cccc(F)c2)Oc2ncc(-c3cc4ccccc4o3)cc2C1=O,-1,64*,-22
C[C@@H]1CN([C@@H](C)CO)C(=O)c2cccc(NC(=O)Nc3ccc(C(F)(F)F)cc3)c2O[C@@H]1CN(C)C(=O)Nc1cccc2ccccc12,0,-27,-59
CCCNc1ncnc2ccccc12,0,·,·
C[C@H]1CN([C@@H](C)CO)C(=O)c2cc(NS(=O)(=O)c3ccc(Cl)cc3)ccc2O[C@@H]1CN(C)Cc1ccc(Cl)c(Cl)c1,0,46,-13
C[C@H](CO)N1C[C@H](C)[C@@H](CN(C)S(=O)(=O)c2ccc(Cl)cc2)Oc2ccc(NC(=O)Cc3cn(C)c4ccccc34)cc2CC1=O,1,·,·
O=C(O)CCCCCCC(=O)N/N=C/c1ccc(S(=O)(=O)O)o1,1,-12,-9
O=C(N/N=C/[C@@H](O)[C@@H](O)[C@H](O)[C@H](O)CO)c1ccccc1O,1,-11,-11
C[C@H](CO)N1C[C@H](C)[C@H](CN(C)S(=O)(=O)c2ccc(C#N)cc2)Oc2ncc(C#Cc3ccc(C(F)(F)F)cc3)cc2C1=O,1,87*,-11
O=C(/C=C/c1ccc(OCCCCc2ccccc2)cc1)NO,3,·,·
C[C@H]1CN([C@@H](C)CO)C(=O)c2cc(NC(=O)Nc3ccccc3)ccc2O[C@H]1CN(C)Cc1ccc2c(c1)OCO2,·,52*,·
C[C@@H]1CN([C@@H](C)CO)C(=O)c2cccc(NC(=O)Nc3ccc(C(F)(F)F)cc3)c2O[C@H]1CN(C)Cc1ccc(Cl)c(Cl)c1,-1,78*,-52
C[C@@H]1CN([C@H](C)CO)C(=O)c2cccc(NC(=O)c3cnccn3)c2O[C@H]1CN(C)Cc1ccc(C(=O)Nc2ccccc2N)cc1,·,54,-12
C[C@H](CO)N1C[C@H](C)[C@H](CN(C)Cc2ccc(Cl)c(Cl)c2)Oc2ccc(NC(=O)Nc3ccc4c(c3)OCO4)cc2CC1=O,0,80*,-28
C[C@@H]1CCCCO[C@H](CN(C)C(=O)Nc2ccc(C(F)(F)F)cc2)[C@@H](C)CN([C@H](C)CO)C(=O)c2cc(NS(=O)(=O)c3cccs3)ccc2O1,·,·,0
COc1cc(/C=N/NC(=O)CCCCCC(=O)NO)ccc1O,-1,·,·
CCOc1cccc(/C=N/NC(=O)c2ccc(C(=O)NO)cc2)c1OCC,0,·,·
C=CCN1C(=S)N[C@@H]2c3ccccc3O[C@@]1(C)[C@@H]2CO,1,·,·
C[C@@H]1CN([C@H](C)CO)C(=O)c2cc(NS(=O)(=O)c3ccc(Cl)cc3)ccc2O[C@@H]1CN(C)Cc1ccc(Cl)c(Cl)c1,·,85*,-23
O=C1C[C@@](C(=O)NCc2ccccc2)(c2ccc([N+](=O)[O-])cc2)[C@@H](c2ccc(CO)cc2I)N1CC12CC3CC(CC(C3)C1)C2,-1,·,·
SMILES,A1 apoptosis 2,T cruzi intra,INS-1E ATP HTS
C[C@H]1CN([C@@H](C)CO)C(=O)c2cccc(NC(=O)c3ccc(-c4nccs4)cc3)c2O[C@@H]1CN(C)Cc1ccc(Oc2ccccc2)cc1,0,31,5
Cc1ccc(S(=O)(=O)Nc2ccc3c(c2)C(=O)N([C@H](C)CO)C[C@@H](C)[C@@H](CN(C)Cc2ccc4c(c2)OCO4)O3)cc1,-1,8,-4
Cc1cccc(CN(C)C[C@@H]2Oc3ncc(C#Cc4ccccc4)cc3C(=O)N([C@H](C)CO)C[C@@H]2C)c1,0,74*,·
O=C(N/N=C/c1ccc(O)c(F)c1)c1ccccn1,-13,-8,-12
NC(=O)NCC#Cc1ccc2c(c1)[C@]1(C(=O)N2)[C@H](C(=O)Nc2nc3ccccc3s2)[C@H]2C(=O)O[C@H](c3ccccc3)[C@H](c3ccccc3)N2[C@@H]1c1ccccc1OCCO,0,·,·
C[C@@H]1CN([C@H](C)CO)C(=O)c2cccc(NC(=O)Nc3cccc4ccccc34)c2O[C@H]1CN(C)C(=O)NC1CCCCC1,-1,10,5
C[C@H](CO)N1C[C@H](C)[C@H](CN(C)C(=O)Nc2ccc(C(F)(F)F)cc2)Oc2c(NC(=O)Nc3ccc(C(F)(F)F)cc3)cccc2C1=O,·,78*,-106
COc1cc(Br)cc(/C=N/NC(=O)CCCCCC(=O)Nc2ccccc2O)c1O,0,34,-7
C[C@@H]1CN([C@@H](C)CO)C(=O)c2cc(NC(=O)Nc3ccc(C(F)(F)F)cc3)ccc2O[C@@H]1CN(C)CC1CCCCC1,1,70*,-60
C[C@@H]1CCCCO[C@@H](CN(C)C(=O)Nc2ccc(C(F)(F)F)cc2)[C@@H](C)CN([C@H](C)CO)C(=O)c2cc(NC(=O)c3ccccc3)ccc2O1,0,59*,-10
Cc1ccc(/C=N/NC(=O)CCCCCCC(=O)NO)o1,0,·,·
C[C@@H]1CN([C@@H](C)CO)C(=O)c2cc(NC(=O)Nc3cccc4ccccc34)ccc2O[C@@H]1CN(C)Cc1ccc(C(F)(F)F)cc1,·,59*,·
Cc1ccc(S(=O)(=O)Nc2ccc3c(c2)CC(=O)N([C@H](C)CO)C[C@@H](C)[C@H](CN(C)Cc2ccc(Cl)c(Cl)c2)O3)cc1,·,65*,2
C[C@@H]1CCCCO[C@H](CN(C)Cc2ccc(C(F)(F)F)cc2)[C@@H](C)CN([C@H](C)CO)C(=O)c2cc(NC(=O)NC3CCCCC3)ccc2O1,·,44,-14
O=C(N/N=C/Cc1ccccc1)c1ccccn1,-2,7,5
Cc1ccc(S(=O)(=O)Nc2cccc3c2O[C@@H](CN(C)Cc2ccc(C(=O)Nc4ccccc4N)cc2)[C@@H](C)CN([C@H](C)CO)C3=O)cc1,0,57*,5
C[C@@H]1CN([C@@H](C)CO)C(=O)c2cc(NC(=O)Nc3ccc(C(F)(F)F)cc3)ccc2O[C@@H]1CN(C)Cc1ccc(-c2ccccc2)cc1,·,64*,-34
C[C@@H]1CCCCO[C@H](CN(C)S(=O)(=O)c2ccc(Cl)cc2)[C@H](C)CN([C@@H](C)CO)C(=O)c2cc(NC(=O)Nc3ccc(C(F)(F)F)cc3)ccc2O1,0,·,·

# High-throughput results from PubChem BioAssay.
